Among the data in ChEMBL document CHEMBL2311257, “Synthesis and antioxidant activity of thymol and carvacrol based Schiff bases” (Bioorg Med Chem Lett, 2013) are Activity and IC50 values, retold here.

≈ marks a conversion by molar mass, not a printed value.

Holding throughout (type): functional
The subject of assay [1] is Radical scavenging activity. Briefly: Antioxidant activity assessed as DPPH radical scavenging activity in ethanol solution at 50 ug/mL. In short, it runs like this: (§1)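 Compound dissolved in ethanol, then ethanolic DPPH added. Incubated 30 min in the dark. DPPH decrease read as absorbance at 517 nm against an ethanol blank, with ascorbic acid as reference. % activity = [(A0 − Ai)/A0] × 100, where A0 is absorbance without compound and Ai with compound. IC50 taken from activity across concentrations.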
On the technique in general: Loss of DPPH colour is used to gauge radical scavenging.

The test system of assay [2] is Radical scavenging activity. Briefly: Antioxidant activity assessed as DPPH radical scavenging activity in ethanol solution at 100 ug/mL. In short, it runs like this:
as §1

The subject of assay [3] is Radical scavenging activity. Description: Antioxidant activity assessed as DPPH radical scavenging activity in ethanol solution at 25 ug/mL. In short, it runs like this: as §1
Assay [4] relates to Radical scavenging activity. Briefly: Antioxidant activity assessed as DPPH radical scavenging activity in ethanol solution at 5 ug/mL. In short, it runs like this: as §1
In assay [5] the test system is Radical scavenging activity. Briefly: Antioxidant activity assessed as DPPH radical scavenging activity in ethanol solution at 10 ug/mL. In short, it runs like this: as §1
In assay [6] the test system is Radical scavenging activity. Description: Antioxidant activity assessed as DPPH radical scavenging activity in ethanol solution. In short, it runs like this:
as §1

As for `Cc1cc(O)c(C(C)C)cc1/N=C/c1ccc(C(C)C)cc1`, the Activity came to 70.5% in assay [1]; 82.6% in assay [2]; 67.5% in assay [3]; 24.5% in assay [4]; 50.8% in assay [5]. Also, the IC50 – broadly, the concentration needed to halve the response being measured – in assay [6] came out at 18.66 µg/mL (≈ 63.2 µM).

With `Cc1cc(O)c(C(C)(C)C)cc1/N=C/c1ccc2c(c1)OCO2`, the Activity amounted to 87.5% in assay [1]; 89.3% in assay [2]; 68.5% in assay [3]; 25.1% in assay [4]; 49.8% in assay [5]. Besides, the IC50 in assay [6] was determined as 13.64 µg/mL (≈ 43.8 µM).

For the molecule `Cc1ccc(C(C)(C)C)c(O)c1`, the Activity worked out at 19.6% in assay [1]; 28.6% in assay [2]; 11.3% in assay [3]; 3.29% in assay [4]; 4.69% in assay [5]. In addition, the IC50 in assay [6] turned out to be 173.95 µg/mL (≈ 1060 µM).

For `Cc1cc(O)c(C(C)(C)C)cc1/N=C/c1ccccc1`, the Activity in assay [1] came out at 75.7%; in assay [2] it was 87%; in assay [3], 61.1%; in assay [4] it was 28%; in assay [5] it was 49.6%. In addition, in assay [6], the IC50 came out at 18.6 µg/mL (≈ 69.6 µM).

For `Cc1cc(/N=C/c2cccnc2)c(C(C)C)cc1O`, the Activity in assay [1] was 71.1%; in assay [2], 73.8%; in assay [3], 61.9%; in assay [4], 21.8%; in assay [5], 34.2%. Besides, the IC50 in assay [6] stood at 32.76 µg/mL (≈ 129 µM).

With `Cc1cc(O)c(C(C)C)cc1/N=C/c1ccc(F)cc1`, the Activity came out at 73.2% in assay [1]; 79.2% in assay [2]; 62.9% in assay [3]; 21.7% in assay [4]; 44.1% in assay [5]. The IC50 in assay [6] is 25.59 µg/mL (≈ 94.3 µM).

On to `Cc1cc(/N=C/c2ccc(Br)cc2)c(C(C)C)cc1O`, for which the Activity came to 64.5% in assay [1]; 79.9% in assay [2]; 63.1% in assay [3]; 28.8% in assay [4]; 45.4% in assay [5]. In assay [6], the IC50 is 23.77 µg/mL (≈ 71.5 µM).

In the case of `Cc1cc(O)c(C(C)(C)C)cc1/N=C/c1ccc(Br)cc1`, the Activity in assay [1] came out at 74.2%; in assay [2], 81.1%; in assay [3], 59.4%; in assay [4], 32.8%; in assay [5], 43.9%. In assay [6], the IC50 came out at 20.36 µg/mL (≈ 58.8 µM).

In the case of `CCc1ccc(/C=N/c2cc(C(C)C)c(O)cc2C)cc1`, the Activity was 72.4% in assay [1]; 77% in assay [2]; 64.7% in assay [3]; 28.8% in assay [4]; 43% in assay [5]. Further, the IC50 in assay [6] was found to be 21.62 µg/mL (≈ 76.8 µM).

On to `Cc1cc(/N=C/c2ccc(C(C)(C)C)cc2)c(C(C)C)cc1O`, for which the Activity in assay [1] was 70.2%; in assay [2], 79.2%; in assay [3], 62.1%; in assay [4], 25%; in assay [5], 49.9%. The IC50 in assay [6] came out at 21.89 µg/mL (≈ 70.7 µM).

As to `Cc1cc(O)c(C(C)(C)C)cc1/N=C/c1ccc(F)cc1`, the Activity came to 72% in assay [1]; 75.3% in assay [2]; 57% in assay [3]; 28.5% in assay [4]; 41.8% in assay [5]. Also, in assay [6], the IC50 was 26.96 µg/mL (≈ 94.5 µM).

For the molecule `Cc1cc(O)c(C(C)C)cc1/N=C/c1ccccc1`, the Activity in assay [1] turned out to be 77.9%; in assay [2], 83.8%; in assay [3] it was 60.6%; in assay [4], 31.6%; in assay [5], 45.2%. For the same molecule, in assay [6], the IC50 came to 18.55 µg/mL (≈ 73.2 µM).

As for `Cc1cc(O)c(C(C)(C)C)cc1/N=C/c1ccc(Cl)cc1`, the Activity stood at 73.9% in assay [1]; 79.8% in assay [2]; 61.5% in assay [3]; 29.7% in assay [4]; 42.6% in assay [5]. Further, the IC50 in assay [6] amounted to 22.2 µg/mL (≈ 73.6 µM).

In the case of `Cc1cc(/N=C/c2ccc3c(c2)OCO3)c(C(C)C)cc1O`, the Activity in assay [1] was determined as 77.5%; in assay [2], 88.8%; in assay [3] it was 68.6%; in assay [4] it was 28.8%; in assay [5] it was 45.4%. The IC50 in assay [6] was 16.58 µg/mL (≈ 55.8 µM).

Regarding `CCc1ccc(/C=N/c2cc(C(C)(C)C)c(O)cc2C)cc1`, the Activity in assay [1] is 72.4%; in assay [2], 80.9%; in assay [3] it was 56.3%; in assay [4], 27.1%; in assay [5] it was 47.2%. The IC50 in assay [6] came to 24.04 µg/mL (≈ 81.4 µM).

With `Cc1ccc(/C=N/c2cc(C(C)C)c(O)cc2C)cc1`, the Activity stood at 71.4% in assay [1]; 75.1% in assay [2]; 64.7% in assay [3]; 27.3% in assay [4]; 45% in assay [5]. Also, in assay [6], the IC50 worked out at 21.89 µg/mL (≈ 81.9 µM).

Turning to `Cc1cc(O)c(C(C)(C)C)cc1/N=C/c1ccc([N+](=O)[O-])cc1`, the Activity in assay [1] is 62.4%; in assay [2], 73%; in assay [3] it was 45.3%; in assay [4], 16.8%; in assay [5], 26%. Besides, in assay [6], the IC50 is 47.39 µg/mL (≈ 152 µM).

As to `Cc1cc(/N=C/c2ccc(F)cc2)c(C(C)C)cc1O`, the Activity worked out at 66.3% in assay [1]; 73.7% in assay [2]; 58.8% in assay [3]; 22.5% in assay [4]; 41.1% in assay [5]. In addition, the IC50 in assay [6] worked out at 32.52 µg/mL (≈ 120 µM).

For the molecule `Cc1cc(O)c(C(C)C)cc1/N=C/c1ccccn1`, the Activity worked out at 74.6% in assay [1]; 92.8% in assay [2]; 58.4% in assay [3]; 25.5% in assay [4]; 43.6% in assay [5]. In addition, the IC50 in assay [6] is 23.86 µg/mL (≈ 93.8 µM).

Consider `Cc1cc(O)c(C(C)C)cc1/N=C/c1ccc(C(C)(C)C)cc1`, for which the Activity in assay [1] turned out to be 73.5%; in assay [2], 83.8%; in assay [3], 66.2%; in assay [4], 23.6%; in assay [5], 51.6%. Further, the IC50 in assay [6] amounted to 18.37 µg/mL (≈ 59.4 µM).

Consider `CCCc1ccc(/C=N/c2cc(C(C)C)c(O)cc2C)cc1`, for which the Activity amounted to 69.2% in assay [1]; 72.5% in assay [2]; 65.5% in assay [3]; 25.1% in assay [4]; 50.7% in assay [5]. Further, in assay [6], the half-maximal inhibitory concentration (IC50) came to 20.16 µg/mL (≈ 68.2 µM).

As to `Cc1ccc(C(C)C)c(O)c1` [THYMOL], the Activity turned out to be 21.3% in assay [1]; 29.5% in assay [2]; 14.7% in assay [3]; 3.07% in assay [4]; 5.49% in assay [5]. In addition, the IC50 in assay [6] was determined as 167.57 µg/mL (≈ 1120 µM).

Turning to `CCCc1ccc(/C=N/c2cc(C(C)(C)C)c(O)cc2C)cc1`, the Activity in assay [1] is 70.8%; in assay [2], 84%; in assay [3], 62.9%; in assay [4] it was 28.6%; in assay [5], 45.8%. Besides, the IC50 in assay [6] was determined as 21.12 µg/mL (≈ 68.2 µM).

Take `CCc1ccc(/C=N/c2cc(C)c(O)cc2C(C)C)cc1`: the Activity in assay [1] was found to be 75.2%; in assay [2], 82.3%; in assay [3], 61.3%; in assay [4] it was 23.4%; in assay [5], 42.1%. In addition, in assay [6], the half-inhibitory concentration (IC50) is 25.34 µg/mL (≈ 90.1 µM).

For `Cc1cc(O)c(C(C)(C)C)cc1/N=C/c1cccnc1`, the Activity was 70.3% in assay [1]; 78.3% in assay [2]; 54.5% in assay [3]; 20.1% in assay [4]; 37.6% in assay [5]. In assay [6], the IC50 was determined as 34.03 µg/mL (≈ 127 µM).

Regarding `Cc1cc(/N=C/c2ccccc2)c(C(C)C)cc1O`, the Activity in assay [1] came out at 75%; in assay [2], 82.5%; in assay [3], 63.1%; in assay [4] it was 24.6%; in assay [5], 45.4%. Also, in assay [6], the half-maximal inhibitory concentration (IC50) was 22.26 µg/mL (≈ 87.9 µM).

As for `Cc1cc(O)c(C(C)C)cc1/N=C/c1ccc(Br)cc1`, the Activity in assay [1] was determined as 72.5%; in assay [2], 80.9%; in assay [3], 60%; in assay [4] it was 27.7%; in assay [5] it was 46.9%. For the same molecule, the IC50 in assay [6] was determined as 22.05 µg/mL (≈ 66.4 µM).

On to `Cc1cc(O)c(C(C)C)cc1/N=C/c1ccc(Cl)cc1`, for which the Activity in assay [1] came out at 74.1%; in assay [2], 79.8%; in assay [3], 63.8%; in assay [4] it was 22.4%; in assay [5], 44.7%. For the same molecule, in assay [6], the IC50 was found to be 24.11 µg/mL (≈ 83.8 µM).

For the molecule `Cc1cc(/N=C/c2ccccn2)c(C(C)C)cc1O`, the Activity in assay [1] came to 75.5%; in assay [2], 78.1%; in assay [3], 65.2%; in assay [4], 23.4%; in assay [5], 41.2%. The IC50 in assay [6] came out at 24.4 µg/mL (≈ 95.9 µM).

With `Cc1ccc(/C=N/c2cc(C)c(O)cc2C(C)C)cc1`, the Activity in assay [1] is 73.4%; in assay [2], 81.3%; in assay [3], 60.7%; in assay [4], 22.1%; in assay [5], 44.9%. Besides, the IC50 in assay [6] amounted to 25.58 µg/mL (≈ 95.7 µM).

For the molecule `Cc1cc(O)c(C(C)(C)C)cc1/N=C/c1ccc(C(C)(C)C)cc1`, the Activity in assay [1] is 73%; in assay [2] it was 86.7%; in assay [3], 65.2%; in assay [4], 27.5%; in assay [5] it was 45.6%. Further, in assay [6], the IC50 is 20.05 µg/mL (≈ 62 µM).

For the molecule `Cc1ccc(C(C)C)cc1O` [CARVACROL], the Activity turned out to be 27.4% in assay [1]; 37.4% in assay [2]; 18.4% in assay [3]; 5.17% in assay [4]; 9.91% in assay [5]. For the same molecule, in assay [6], the concentration for half-maximal inhibition (IC50) was 131.24 µg/mL (≈ 874 µM).
